This is a sample that favours compounds with a hit; in the whole collection about 1.2% have one here.
ASAP1 GAP inh = inhibitors of human ASAP1 ArfGAP activity, primary screen, biochemical, fluorescence polarization | Arf-GAP with SH3 domain, ANK repeat and PH domain-containing protein 1 (Homo sapiens), … | ASAP1-stimulated ARF1 GTP hydrolysis, GDP FP detection | hit rate 0.19% among 360,000 | inhibition, % at 16.5 µM; in the data active means inhibition above about 25%
Target sequence (Q9ULH1 325-724 limits assumed): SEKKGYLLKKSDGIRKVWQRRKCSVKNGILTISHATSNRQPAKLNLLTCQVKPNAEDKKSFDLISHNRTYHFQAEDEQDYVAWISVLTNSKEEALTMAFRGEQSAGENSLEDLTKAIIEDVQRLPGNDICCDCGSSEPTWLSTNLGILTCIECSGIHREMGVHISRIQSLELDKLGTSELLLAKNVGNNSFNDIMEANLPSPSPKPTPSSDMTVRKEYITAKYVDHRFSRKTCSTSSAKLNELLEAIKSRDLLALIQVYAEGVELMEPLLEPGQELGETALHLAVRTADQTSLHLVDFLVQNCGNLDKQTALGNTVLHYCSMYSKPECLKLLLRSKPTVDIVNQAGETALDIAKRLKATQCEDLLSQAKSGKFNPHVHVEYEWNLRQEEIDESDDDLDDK
GalR3 antag = GalR3 antagonists in HEK293 cells, primary screen, cell-based, fluorescence readout | Galanin receptor type 3 (Homo sapiens), O60755 | HEK293 GalR3-CNG cAMP membrane potential fluorescence; galR3 body fused to GalR1 C-terminus | inhibition, % at 3 µM | hit rate 0.44% among 360,000 | AID 651719, 2012;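 active means inhibition above the screen-wide average plus 3 SD, cut at about 13% in these data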;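 further: forskolin and galanin both at EC90 stimulate the cells; cAMP rise reported by CNG channel membrane potential dye signal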
ARFGAP1 inhibitor = inhibitors of rat ARFGAP1 GAP activity, primary screen, biochemical, fluorescence polarization, GDP tracer; ADP-ribosylation factor GTPase-activating protein 1 (Rattus norvegicus), Q62848; Arfgap1-stimulated ARF1 GTP hydrolysis, GDP FP detection; inhibition, % at 16.5 µM; hit rate 0.26% among 360,000;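 active means inhibition above a per-plate limit, mean inhibition of low control wells plus 3 SD, cut at about 25% in these data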
Target sequence (Q62848 1-136 limits assumed): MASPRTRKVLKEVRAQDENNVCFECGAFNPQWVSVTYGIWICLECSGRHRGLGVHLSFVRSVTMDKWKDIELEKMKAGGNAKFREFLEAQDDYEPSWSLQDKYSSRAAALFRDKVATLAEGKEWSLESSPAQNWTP
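Material: truncated rat Arfgap1 GAP domain; Incubation: compound-enzyme preincubation 20 min, reaction 120 min, detection 60 min, 25 °C; Read-out: percent inhibition of Arfgap1-stimulated GTP hydrolysis; Technique: FP, GDP Alexa 633 tracer displaced from anti-GDP antibody, 620/688 nm; Controls: No-Arfgap1 wells (100%) versus DMSO full-reaction wells (0%); Replication: single well per compound.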
Rin1-Abl PPI inh = inhibitors of Rin1-Abl protein binding, primary screen, biochemical, TR-FRET | inhibition, % at 7.35 µM | hit rate 0.4% among 360,000; in the data active means inhibition above about 5%, passing the limit was not always enough
GalR3 antag conf = GalR3 antagonist hit confirmation, cell-based, fluorescence, triplicate; shares compounds with GalR3 antag; HEK293 GalR3 CNG cAMP biosensor, membrane potential fluorescence; galR3 fused to GalR1 carboxy tail; challenged with forskolin and galanin at EC90; inhibition, % at 3 µM; hit rate 59% among 1,600;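 active means inhibition above the primary screen's cutoff, the mean inhibition of all screened compounds plus 3 SD, cut at about 13% in these data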
HEK-CNG parental = nonspecific cAMP agonists in parental HEK-CNG cells, counter-screen for GalR3 antagonist project, cell-based, fluorescence, high throughput; shares compounds with GalR3 antag; HEK293-CNG parental cells, cAMP membrane potential fluorescence; normalised: DMSO wells 0%, forskolin wells 100%; activation, % at 3 µM; hit rate 10% among 1,600; AID 652268, 2013; in the data active means activation above about 1.3%
Numbers stand for hits; - = inactive; . = no result given.

SMILES	ASAP1 GAP inh	GalR3 antag	ARFGAP1 inhibitor	Rin1-Abl PPI inh	GalR3 antag conf	HEK-CNG parental
Cc1ccc(C(=O)NCCCn2ccnc2)cn1	-	.	-	-	-	-
O=C(NC1CCCCCCC1)c1cc(COc2ccc3ncccc3c2)on1	-	67.8	-	-	91.8	-
CC(C)CCOc1ccc(C2=NNC(=O)CC2)cc1	-	26	-	-	15	-
O=C(NNc1ccnc2cc(Cl)ccc12)C1CCCCC1	-	27.0	-	-	111.6	-
C[C@@H]1CN(c2ccc(N3CCN(C(=O)OC(C)(C)C)C[C@@H]3C)cc2C#N)CCN1Cc1ccccc1	-	-	-	.	.	.
Nc1[nH]c(C(=O)c2ccccc2)c(-c2ccccc2Br)c1C(=O)c1cccs1	-	-	-	.	.	.
Cc1nc2ccc(S(=O)(=O)Nc3cccc(-c4nc5cccnc5s4)c3)cc2s1	-	.	-	-	.	.
CC1(C)CC(N2CCCC2)=CC(=[N+]2CCCCC2)C1	-	37	-	-	-	-
COC(=O)[C@]12C[C@H](CC(=O)NCC34CC5CC(CC(C5)C3)C4)C(=O)N(Cc3ccccc3)C1=C[C@H](C1CCCC1)O[C@@H]2C	-	-	-	.	.	.
COc1ccc(O)cc1CN1CCN(c2ncc(Cc3ccccc3)cn2)CC1	-	-	-	.	.	.
CCCCOc1ccc(C(=O)Nc2ccncc2)cc1	-	56.7	-	-	101.8	-
N#CC(C#N)=C(Nc1ccc(F)cc1)SCc1cccc(Br)c1	-	92	-	-	100	-
C[C@H](CO)N1C[C@H](C)[C@@H](CN(C)Cc2ccccc2)Oc2c(NC(=O)c3ccncc3)cccc2C1=O	-	-	-	-	.	.
Cc1ccc(S(=O)(=O)N(C)[C@H]2C[C@H]3c4[nH]c5c(-c6ccccc6)cccc5c4CCN3C(=O)[C@H]2[C@H](C)O)cc1	-	-	-	.	.	.
COc1ccccc1Cc1c(-c2ccco2)nc2ccc(Cl)cn12	-	28	-	-	18	-
CC(=O)c1ccc(N2CCN(C(=S)Nc3ccc(Oc4ccccc4)cc3)CC2)cc1	-	82	-	-	97	-
CC(C)Cn1c(N)c(C(=O)COC(=O)/C=C/c2ccccc2)c(=O)n(C)c1=O	-	16.2	-	-	86.0	-
CCOC(=O)N1CCN(C(=O)C[C@H]2C[C@@]3(C(=O)OC)C(=C[C@H](COCc4ccccc4)O[C@@H]3C)N(Cc3ccc4c(c3)OCO4)C2=O)CC1	-	-	-	.	.	.
N#Cc1ccc(CSc2nnc(-c3cccnc3)n2-c2ccccc2)cc1	-	-	-	-	.	.
CCc1ccc(CN(C)C(=O)c2cc(COc3cccc4cnccc34)on2)cc1	-	14.3	-	-	83.8	-
CC(=O)N1CCc2cc(S(=O)(=O)NCCCN3CCCCC3)ccc21	-	-	-	-	.	.
NC(=O)c1ncn([C@@H]2O[C@H](C(=O)N[C@H](Cc3c[nH]c4ccccc34)C(=O)N3CCN(CC(=O)N4CCCC4)CC3)[C@@H](O)[C@H]2O)n1	-	-	-	.	.	.
C#CCNc1cccc2c1S(=O)(=O)N[C@H](C)CO2	-	-	-	.	.	.
CCN(CC(=O)Nc1ccc2c(c1)OCCO2)C(=O)/C=C/c1ccc(F)cc1	-	13	-	-	28	2.4
COc1ccc(CCNc2ccc(N3C(=O)CC(C)C3=O)cc2[N+](=O)[O-])cc1OC (stereo not given)	-	59.0	-	-	103.6	-
SMILES	ASAP1 GAP inh	GalR3 antag	ARFGAP1 inhibitor	Rin1-Abl PPI inh	GalR3 antag conf	HEK-CNG parental
C=CCCC1CN(Cc2ccc(OC)cc2)S(=O)(=O)c2c(cccc2N2CCCC2)O1 (stereo not given)	-	-	-	.	.	.
COc1ccc(N2CCN(C(=S)Nc3ccccc3)CC2)cc1	-	-	-	-	.	.
O=C(COc1ccc(C(=O)c2ccccc2)cc1)Nc1cccnc1	-	97.4	-	-	108.1	-
CCOC(=O)C1=C(C)NC2=C(C(=O)c3ccccc32)C1c1cccc2ccccc12 (stereo not given)	-	-	-	-	.	.
Oc1cccc(Oc2ncc(C(F)(F)F)cc2Cl)c1	-	13	-	-	-	-
COC(=O)[C@]12C[C@H](CC(=O)NCc3cccs3)C(=O)N(Cc3ccc4c(c3)OCO4)C1=C[C@H](C(C)(C)C)O[C@@H]2C	-	-	-	.	.	.
CCCOc1ccc(Cn2c(=O)oc3ccc(C)cc32)cc1OC	-	14.0	-	-	-	-
COc1ccc(-c2nn3c(C4CCCCC4)nnc3s2)cc1OC	-	17	-	-	24	-
Nc1[nH]c(C(=O)c2ccc(Br)cc2)c(-c2ccc(Cl)cc2)c1C(=O)NCCc1c[nH]c2ccccc12	-	-	-	.	.	.
CCOC(=O)c1ccc(NC(=O)c2nc[nH]c2C(=O)NC2CCN(C(=O)OC(C)(C)C)CC2)cc1	-	16.6	-	-	-	-
Cc1ccc(NC(=O)Cn2nnc(C(=O)Nc3ccc(F)c(Cl)c3)c2N)cc1	-	-	-	-	.	.
CCCCCCCCN1C(=O)[C@H](CC(=O)NCCc2ccccc2OC)C[C@@]2(C(=O)OC)CC(C)(C)CC=C12	-	-	-	.	.	.
O=C1CC2c3cc(Br)ccc3CCN2C(=O)CN1Cc1ccccc1 (stereo not given)	-	-	-	.	.	.
O=C(Nc1cccc(S(=O)(=O)c2cccc(NC(=O)c3ccco3)c2)c1)c1ccco1	-	41.3	-	-	45.1	-
COC(=O)[C@]12C[C@H](CC(=O)NCc3cccc(C(F)(F)F)c3)C(=O)N(CCC3=CCCCC3)C1=C[C@H](COCc1ccccc1)O[C@@H]2C	-	-	-	.	.	.
CC(NC(=O)Nc1nnc(C(F)(F)F)s1)(C(F)(F)F)C(F)(F)F	-	81	-	-	88	-
C[C@H](CO)N1C[C@H](C)[C@@H](CN(C)S(=O)(=O)c2cccs2)Oc2ccc(NC(=O)Nc3ccc(C(F)(F)F)cc3)cc2C1=O	-	-	-	-	.	.
COC(=O)c1cc2c(c3c4cc(C)ccc4n(S(=O)(=O)c4cccc(C)c4)c13)C(=O)N(Cc1ccc(N(C)C)cc1)C2	-	-	-	.	.	.
CSc1cccc(NC(=O)OC2CCCCCCCCCCC2)c1	-	-	-	-	.	.
O=C(Nc1nc(-c2ccccc2)cs1)c1ccccc1NS(=O)(=O)c1ccc(F)cc1	-	17.0	-	-	76.5	-
COc1ccc(C2=NN(c3nc(C(=O)O)cs3)C(O)(C(F)(F)F)C2)c(OC)c1 (stereo not given)	-	66.4	-	-	74.0	-
CC1(C)CC(N2CCN(Cc3ccccc3)CC2)=CC(=[N+]2CCCCC2)C1	-	-	-	-	.	.

Screens as filed in PubChem BioAssay.
